Assays:
[1] = tested on: VCAM‐1, ICAM‐1, MMP‐3, haptoglobin, IL‐18, YKL‐40; assay: Study 2, PD marker proteins in plasma; assay type: in vivo, human; conditions: 75, 150, or 300 mg, after 4 weeks
Method in brief: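 Plasma taken at baseline and week 4 from all study 2 participants. Dosed once daily for 4 weeks. YKL-40 measured by ELISA; VCAM-1, ICAM-1, MMP-3, haptoglobin and IL-18 quantified by a second technology at a service laboratory. Each patient normalized to own baseline, expressed as percent change. Mean ± SEM; Kruskal-Wallis test with Dunn's post hoc test.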

[2] = cited from earlier work
RA patients [3] = assay: Study 1, treatment‐emergent adverse events; assay type: in vivo, human; conditions: for treatment-related TEAE: Abdominal discomfort / treatment-related TEAE: Abdominal pain, upper / treatment-related TEAE: Aspartate aminotransferase increased / treatment-related TEAE: Blood amylase increased / treatment-related TEAE: Blood and lymphatic system disorders / treatment-related TEAE: Blood triglycerides increased / treatment-related TEAE: Cystitis, noninfectious / treatment-related TEAE: Duodenogastric reflux / treatment-related TEAE: Ear and labyrinth disorders / treatment-related TEAE: Gastrointestinal disorders / treatment-related TEAE: Gastrointestinal pain / treatment-related TEAE: General disorders and administration site reactions / treatment-related TEAE: Gingival bleeding / treatment-related TEAE: Infections and infestations / treatment-related TEAE: Laboratory findings / treatment-related TEAE: Lipase increased / treatment-related TEAE: Musculoskeletal and connective tissue disorders / treatment-related TEAE: Nervous system disorders / treatment-related TEAE: Renal and urinary disorders: study 1
Method in brief: (§1)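 Both double-blind, placebo-controlled trials in RA patients on stable MTX. Oral capsules daily for 4 weeks, with 7–10-day follow-up: 200 mg once daily or 100 mg twice daily (study 1); 30, 75, 150 or 300 mg once daily (study 2). At every visit: AEs, vital signs, hematology, serum biochemistry, coagulation and urinalysis. EKG at baseline and follow-up, plus week 4 in study 1. Safety population, descriptive treatment-emergent AE summaries.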

JAK‐1 relative to JAK‐2 = conditions: human whole blood assays; cited from earlier work
healthy volunteers = conditions: cited from earlier work
RA patients [4] = assay: Study 2, treatment‐emergent adverse events; assay type: in vivo, human; conditions: 30 mg once daily
Method in brief: as §1

O=C(Nc1nc2cccc(-c3ccc(CN4CCS(=O)(=O)CC4)cc3)n2n1)C1CC1 [Filgotinib]
effect on levels of circulating PD markers [1]: dose‐dependent effect | PK half‐life [2]: ~7 h | treatment-related TEAE: Abdominal discomfort (RA patients [3]; 100 mg twice daily): 1 (8.3) number (%) of patients | treatment-related TEAE: Abdominal pain, upper (RA patients [3]; 100 mg twice daily): 0 number (%) of patients | treatment-related TEAE: Aspartate aminotransferase increased (RA patients [3]; 100 mg twice daily): 0 number (%) of patients | treatment-related TEAE: Blood amylase increased (RA patients [3]; 100 mg twice daily): 0 number (%) of patients | treatment-related TEAE: Blood and lymphatic system disorders (RA patients [3]; 100 mg twice daily): 0 number (%) of patients | treatment-related TEAE: Blood triglycerides increased (RA patients [3]; 100 mg twice daily): 0 number (%) of patients | treatment-related TEAE: Cystitis, noninfectious (RA patients [3]; 100 mg twice daily): 0 number (%) of patients | treatment-related TEAE: Duodenogastric reflux (RA patients [3]; 100 mg twice daily): 0 number (%) of patients | treatment-related TEAE: Ear and labyrinth disorders (RA patients [3]; 100 mg twice daily): 0 number (%) of patients | treatment-related TEAE: Gastrointestinal disorders (RA patients [3]; 100 mg twice daily): 2 (16.7) number (%) of patients | treatment-related TEAE: Gastrointestinal pain (RA patients [3]; 100 mg twice daily): 0 number (%) of patients | treatment-related TEAE: General disorders and administration site reactions (RA patients [3]; 100 mg twice daily): 0 number (%) of patients | treatment-related TEAE: Gingival bleeding (RA patients [3]; 100 mg twice daily): 0 number (%) of patients | treatment-related TEAE: Infections and infestations (RA patients [3]; 100 mg twice daily): 0 number (%) of patients | treatment-related TEAE: Laboratory findings (RA patients [3]; 100 mg twice daily): 1 (8.3) number (%) of patients | treatment-related TEAE: Lipase increased (RA patients [3]; 100 mg twice daily): 1 (8.3) number (%) of patients | treatment-related TEAE: Musculoskeletal and connective tissue disorders (RA patients [3]; 100 mg twice daily): 0 number (%) of patients | treatment-related TEAE: Nervous system disorders (RA patients [3]; 100 mg twice daily): 1 (8.3) number (%) of patients | treatment-related TEAE: Renal and urinary disorders (RA patients [3]; 100 mg twice daily): 0 number (%) of patients | treatment-related TEAE: Abdominal discomfort (RA patients [3]; 200 mg once daily): 0 number (%) of patients | treatment-related TEAE: Abdominal pain, upper (RA patients [3]; 200 mg once daily): 1 (8.3) number (%) of patients | treatment-related TEAE: Aspartate aminotransferase increased (RA patients [3]; 200 mg once daily): 0 number (%) of patients | treatment-related TEAE: Blood amylase increased (RA patients [3]; 200 mg once daily): 0 number (%) of patients | treatment-related TEAE: Blood and lymphatic system disorders (RA patients [3]; 200 mg once daily): 0 number (%) of patients | treatment-related TEAE: Blood triglycerides increased (RA patients [3]; 200 mg once daily): 0 number (%) of patients | treatment-related TEAE: Cystitis, noninfectious (RA patients [3]; 200 mg once daily): 0 number (%) of patients | treatment-related TEAE: Duodenogastric reflux (RA patients [3]; 200 mg once daily): 0 number (%) of patients | treatment-related TEAE: Ear and labyrinth disorders (RA patients [3]; 200 mg once daily): 0 number (%) of patients | treatment-related TEAE: Gastrointestinal disorders (RA patients [3]; 200 mg once daily): 2 (16.7) number (%) of patients | treatment-related TEAE: Gastrointestinal pain (RA patients [3]; 200 mg once daily): 0 number (%) of patients | treatment-related TEAE: General disorders and administration site reactions (RA patients [3]; 200 mg once daily): 0 number (%) of patients | treatment-related TEAE: Gingival bleeding (RA patients [3]; 200 mg once daily): 0 number (%) of patients | treatment-related TEAE: Infections and infestations (RA patients [3]; 200 mg once daily): 0 number (%) of patients | treatment-related TEAE: Laboratory findings (RA patients [3]; 200 mg once daily): 0 number (%) of patients | treatment-related TEAE: Lipase increased (RA patients [3]; 200 mg once daily): 0 number (%) of patients | treatment-related TEAE: Musculoskeletal and connective tissue disorders (RA patients [3]; 200 mg once daily): 0 number (%) of patients | treatment-related TEAE: Nervous system disorders (RA patients [3]; 200 mg once daily): 1 (8.3) number (%) of patients | treatment-related TEAE: Renal and urinary disorders (RA patients [3]; 200 mg once daily): 0 number (%) of patients | overall tolerability (RA patients [3]; studies 1 and 2): generally well tolerated | selectivity for inhibition of JAK‐1 relative to JAK‐2 (JAK‐1 relative to JAK‐2): ~30 fold | inhibition of JAK pathways in PD assays (healthy volunteers; healthy volunteers, daily doses of ≥100 mg): Significant inhibition of JAK‐1 pathways but not JAK‐2 | tolerability and safety in healthy volunteers (healthy volunteers; up to 10 days, doses up to 450 mg once daily): well tolerated and safe | treatment-related TEAE: Abdominal discomfort (RA patients [4]): 0 number (%) of patients | treatment-related TEAE: Abdominal pain, upper (RA patients [4]): 0 number (%) of patients | treatment-related TEAE: Aspartate aminotransferase increased (RA patients [4]): 1 (5.9) number (%) of patients | treatment-related TEAE: Blood amylase increased (RA patients [4]): 0 number (%) of patients | treatment-related TEAE: Blood and lymphatic system disorders (RA patients [4]): 0 number (%) of patients | treatment-related TEAE: Blood triglycerides increased (RA patients [4]): 1 (5.9) number (%) of patients | treatment-related TEAE: Cystitis, noninfectious (RA patients [4]): 0 number (%) of patients | treatment-related TEAE: Duodenogastric reflux (RA patients [4]): 0 number (%) of patients | treatment-related TEAE: Ear and labyrinth disorders (RA patients [4]): 0 number (%) of patients | treatment-related TEAE: Gastrointestinal disorders (RA patients [4]): 1 (5.9) number (%) of patients | treatment-related TEAE: Gastrointestinal pain (RA patients [4]): 0 number (%) of patients | treatment-related TEAE: General disorders and administration site reactions (RA patients [4]): 0 number (%) of patients | treatment-related TEAE: Gingival bleeding (RA patients [4]): 0 number (%) of patients | treatment-related TEAE: Infections and infestations (RA patients [4]): 0 number (%) of patients | treatment-related TEAE: Laboratory findings (RA patients [4]): 2 (11.8) number (%) of patients
